Experimental data from paper PMC2820722 (Journal of the American Chemical Society, 2010).
Peptide text beside a SMILES is read from it. * marks the point of attachment. Cbz = O=C(OCc1ccccc1)*

Legend:
[1] = test system: proteasome Ch-L catalytic subunit in yeast cell lysate (defective T-L/Ca-L); test: Yeast cell lysate assay, double mutant strain; type: biochemical; conditions: MG132 5 μM, peptide 5 9.25 μM, Fig. 1A green
[2] = Light-driven conversion of caged probe to active probe; type: physicochemical; conditions: 349 nm pulsed UV laser; caged fluorescein derivative as reference (Fig. S-6)
Method in brief: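 Uncaging by 349 nm diode-pumped Q-switched UV laser (5 ns pulses, 1 kHz, […] pulse energy) of the sample in a quartz cuvette. Dose was set by the number of pulses delivered and compared against an […] (CMNB)-fluorescein reference standard.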

[3] = test system: 20S proteasome T-L active site; type: biochemical, Saccharomyces cerevisiae; conditions: 30 μM peptide 5; 100 μM Boc-LRR-amc; purified 20S proteasome, Buffer A, 30 °C; λex 380 nm, λem 460 nm; Fig. 2B
[4] = test system: proteasome with defective Ch-L subunit in yeast cell lysate; test: Yeast cell lysate assay, defective Ch-L subunit; type: biochemical; conditions: peptide 9.25 μM; ~1 mg protein/mL lysate; λex 600 nm, λem 700 nm; Fig. 1A brown
Method in brief: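 Yeast cells (catalytic Thr→Ala) were harvested in log phase into 50 mM Tris-HCl pH 7.4, 1 mM EDTA, 5 mM MgCl2, drop-frozen in liquid nitrogen, cryolysed by grinding mill, and cleared (14000 rpm, 20 min, 4 °C). Protein was set equal by Bradford. The sensor was added as half the assay volume from a 2× solution, and fluorescence change was followed on a plate reader.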

[5] = test system: 20S proteasome Ca-L active site; type: biochemical, Saccharomyces cerevisiae; conditions: 30 μM peptide 5; 100 μM Z-LLE-βna; purified 20S proteasome, Buffer A, 30 °C; λex 342 nm, λem 425 nm; Fig. 2B

CC(C)C[C@@H](C=O)NC(=O)[C@H](CC(C)C)NC(=O)[C@H](CC(C)C)NC(=O)OCc1ccccc1 [MG132] (Cbz-Leu-Leu-Leu-aldehyde)
Effect of inhibitor on hydrolytic activity towards peptide 5 in lysate [1]: completely abolishes hydrolytic activity

Ac-His-Trp-Ser-Leu-N(DMNB)-Lys(Fl)-amide [Peptide 10]
Quantum yield for the photolytic conversion of 10 to 5 [2]: 0.08

Ac-His-Trp-Ser-Leu-Lys(Fl)-amide [Peptide 5]
Effect of Ch-L substrate on rate of T-L substrate processing [3]: reduces the rate | Fluorescence change of the sensor in lysate with defective Ch-L subunit [4]: barely perceptible fluorescence change | Effect of Ch-L substrate on rate of Ca-L substrate processing [5]: reduces the rate
